Measured values collected from several papers.
Compare with care: the assays were run in different laboratories.
Target: NUAK family SNF1-like kinase 1 (NUAK1, Homo sapiens, UniProt O60285)

Brc1cnc(Nc2cccc(CN3CCOCC3)c2)nc1NCCc1c[nH]cn1 has a remaining activity of 1% (enzyme activity; inhibitor; radiometric; 1 µM).
For O=C(Nc1ccc(Oc2ccc(F)cc2)cc1)N1CCc2ncccc2[C@H]1c1ccc(F)cc1, the remaining binding was 92% (cell-free assay; competition with immobilised ligand; 1 µM).
CCCS(=O)(=O)Nc1ccc(F)c(C(=O)c2c[nH]c3ncc(-c4ccc(Cl)cc4)cc23)c1F gave an inhibition of < 20% (enzyme activity; inhibitor; 1 µM).
CCc1ccccc1C(=O)Nc1n[nH]c2c(C)c(F)c(C3C(C#N)=C(C)N(C)C(C)=C3C#N)cc12 has a remaining binding of 33% (cell-free assay; competition with immobilised ligand; 1 µM).
With Cc1ccc(Nc2nccc(N(C)c3ccc4c(C)n(C)nc4c3)n2)cc1S(N)(=O)=O the inhibition was 76% (enzyme activity; inhibitor; 10 µM).
CC(=O)Nc1c(C(C)=O)c(=O)n(C)c2nc(-c3ccc(Cl)cc3Cl)c(-c3ccc(Cl)cc3)cc12 has a remaining binding of 100% (cell-free assay; competition with immobilised ligand; 1 µM).
COc1cc(/C=C/C(=O)CC(=O)/C=C/c2ccc(O)c(OC)c2)ccc1O has an activity vs control of 55% (enzyme activity; inhibitor; 1 µM).
With C#Cc1cccc(Nc2ncnc3cc(OCCOC)c(OCCOC)cc23)c1 the remaining signal was 98% (cell-free assay; 0.5 µM).
The inhibition of CNC(=O)c1cc(Oc2ccc(NC(=O)Nc3ccc(Cl)c(C(F)(F)F)c3)cc2)ccn1 is reported as -3% (enzyme activity; inhibitor; 0.3 µM).
For C=CC(=O)Nc1cc(Nc2nccc(Nc3cc(Cl)c(F)cc3C(C)(C)O)n2)c(OC)cc1N1CC[C@@H](N(C)C)C1, the inhibition was 17% (enzyme activity; inhibitor; 1 µM).
The remaining binding of CN(C(=O)c1ccccc1)c1cc(N(C)c2ccc3c(c2)CCc2ccc(C(=O)NCCN4CCOCC4)cc2C3=O)ccc1F is reported as 100% (cell-free assay; competition with immobilised ligand; 1 µM).
CCN(CC)CCNC(=O)c1c(C)[nH]c(/C=C2\C(=O)Nc3ccc(F)cc32)c1C gave a remaining signal of 2.75% (cell-free assay; 0.5 µM).
For O=C(NCCCNc1nc(Nc2cccc(CN3CCOCC3)c2)ncc1C1CC1)C1CCC1, the remaining activity was 31% (enzyme activity; inhibitor; radiometric; 1 µM).
For Cc1cc(NC(=O)c2cccc3cc(-c4cccc5[nH]nc(N)c45)ccc23)ccc1F, the activity vs control was 100% (enzyme activity; inhibitor; 0.1 µM).
Cc1nn(CC(F)(F)F)cc1Nc1ncc(Br)c(NCCc2cnc[nH]2)n1 has a remaining activity of 13% (enzyme activity; inhibitor; radiometric; 1 µM).
With CNC(=O)Nc1ccc2c(c1)CC[C@@]21OC(=O)N(CC(=O)N(Cc2ccc(F)cc2)[C@@H](C)C(F)(F)F)C1=O the remaining binding was 94% (cell-free assay; competition with immobilised ligand; 1 µM).
Cc1nn(CC(F)(F)F)cc1Nc1nccc(NCc2ccc(S(N)(=O)=O)cc2)n1 has a remaining activity of 94% (enzyme activity; inhibitor; radiometric; 1 µM).
The remaining signal of O=C1NC(=O)c2cc(Nc3ccc(F)cc3)c(Nc3ccc(F)cc3)cc21 is reported as 94% (cell-free assay; 0.5 µM).
With CN1CCc2cc(Nc3ncc(C4CC4)c(NCCCNC(=O)C4CCC4)n3)ccc2C1 the remaining activity was 6% (enzyme activity; inhibitor; radiometric; 1 µM).
The remaining binding of COc1ccc2c(c1)O[C@@H](c1ccc(OC)c(OC)c1)C[C@H]2NC(=O)C1(c2ccc3c(c2)OC(F)(F)O3)CC1 is reported as 86% (cell-free assay; competition with immobilised ligand; 1 µM).
Cc1nn(CC(F)(F)F)cc1Nc1ncc(Br)c(NCCCNC(=O)C2CCC2)n1 gave a remaining activity of 22% (enzyme activity; inhibitor; radiometric; 1 µM).
For COc1cc(-c2cn(C3CCc4c(F)cccc4N(CC(F)(F)F)C3=O)nn2)ccc1-n1cnc(C)c1 (stereo not drawn), the remaining binding was 100% (cell-free assay; competition with immobilised ligand; 1 µM).
NS(=O)(=O)c1ccc(CNc2ccnc(Nc3cccc(NC(=O)N4CCCC4)c3)n2)cc1 gave a remaining activity of 78% (enzyme activity; inhibitor; radiometric; 1 µM).
CN(C)C1CCN(CC#Cc2nn(C3CCCC3)c3nc(NCc4ccccc4)ncc23)C1 (stereo not drawn) gave an inhibition of 10% (enzyme activity; inhibitor; FRET; 1 µM).
CO[C@@H](C)c1c(Nc2ccc([C@H](N(C)C(=O)C3CCS(=O)(=O)CC3)C(F)(F)F)cc2)cnc2cc(Cl)nn12 has a remaining binding of 98% (cell-free assay; competition with immobilised ligand; 1 µM).
NS(=O)(=O)c1ccc(CNc2nc(Nc3cccc(CN4CCOCC4)c3)ncc2Br)cc1 has a remaining activity of 23% (enzyme activity; inhibitor; radiometric; 1 µM).
For O=C(Nc1cnn(-c2csc(C(=O)NC3COC3)c2)c1)Nc1c(F)cccc1Cl, the remaining activity was 95.2% (enzyme activity; inhibitor; 5 µM).
